Active and inactive are the calls of the source. The calls are words filed in the database; no cut-off is given here. A value given as a limit tells only on which side of the number the result lay.

Tested on in one data set: not listed separately
Kind of data set: Stimulation of platelet aggregation in sheep platelet rich plasma at 100 uM pretreated for 1 min followed by ADP addition by photometric analysis. In kind it is ADME, cell-free, Ovis aries.
Conditions: not given
Summed up:
(§1)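 Citrated sheep blood spun 24 min at 140g to give PRP, diluted with platelet-free plasma (1000g, 10 min) to 300 000-400 000 platelets/mm³. Aggregation read photometrically (Born method) at 37 °C in stirred PRP as light transmission or optical density change. Agents dissolved in saline buffered to pH 7.4 with sodium barbitone. ADP added to 0.67 μM.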
On to `Nc1ncnc2c1ncn2[C@@H]1O[C@H](COS(N)(=O)=O)[C@@H](O)[C@H]1O`, for which the Activity result is given as “Toxic”.

Regarding `Nc1nc(Cl)nc2c1ncn2[C@@H]1O[C@H](COS(N)(=O)=O)[C@@H](O)[C@H]1O`, the Activity entry is on record as “Toxic”.

The test system of a further data set is Platelet. The data set is described as follows: Antiplatelet activity in sheep platelet rich plasma assessed as inhibition of ADP-induced platelet aggregation up to 300 uM pretreated for 2.5 mins followed by ADP addition by photometric analysis. To be noted: Ovis aries. The data set is classed as functional, cell-free. An outline of the steps: as §1
With `Nc1ncnc2c1ncn2[C@@H]1O[C@H](COS(N)(=O)=O)[C@@H](O)[C@H]1O`, the inhibition entry was “inactive”.

In the case of `Nc1nc(Cl)nc2c1ncn2[C@@H]1O[C@H](COS(N)(=O)=O)[C@@H](O)[C@H]1O`, the inhibition entry is “inactive”.

Tested on in the next data set: not listed separately
The data set is described as follows: Antiplatelet activity in sheep platelet rich plasma assessed as inhibition of ADP-induced platelet aggregation pretreated for 2.5 mins followed by ADP addition by photometric analysis relative to adenosine. In kind it is functional, Ovis aries.
Conditions: not given
Summed up:
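Sheep PRP (300 000-400 000 platelets/mm³), 37 °C, stirred, Born photometric read-out. Analogue incubated 2.5 min before ADP (final 0.67 μM). Four doses per analogue. Rate taken as initial slope of the aggregation curve. Potency from log dose vs. percent inhibition plots, expressed relative to adenosine run on each PRP batch. Means of at least four determinations.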
As for `CCSc1nc(N)c2ncn([C@@H]3O[C@H](COP(=O)(O)O)[C@@H](O)[C@H]3O)c2n1`, the “fold change (FC)” value turned out to be 5.2.

For `Nc1ncnc2c1ncn2[C@@H]1O[C@H](COP(=O)(O)O)[C@@H](O)[C@H]1O` [ADENOSINE PHOSPHATE], the “fold change (FC)” value turned out to be 0.12.

Regarding `CNc1nc(SC)nc2c1ncn2[C@@H]1O[C@H](COP(=O)(O)O)[C@@H](O)[C@H]1O`, the “fold change (FC)” value is 0.46.

Take `COc1nc(N)c2ncn([C@@H]3O[C@H](COP(=O)(O)O)[C@@H](O)[C@H]3O)c2n1`: the “fold change (FC)” value turned out to be 0.034.

On to `N.N.Nc1nc(Cl)nc2c1ncn2[C@@H]1O[C@H](COP(O)(O)=S)[C@@H](O)[C@H]1O`, for which the “fold change (FC)” value was 0.44.

Take `CCSc1nc(N)c2ncn([C@@H]3O[C@H](COP(O)(O)=S)[C@@H](O)[C@H]3O)c2n1.N.N`: the “fold change (FC)” value stood at 13.4.

Turning to `CNc1nc(N)c2ncn([C@@H]3O[C@H](COP(=O)(O)O)[C@@H](O)[C@H]3O)c2n1`, the “fold change (FC)” value was 0.027.

With `Nc1nc(Cl)nc2c1ncn2[C@@H]1O[C@H](COP(=O)(O)O)[C@@H](O)[C@H]1O`, the “fold change (FC)” value came out at 0.12.

With `CSc1nc(N)c2ncn([C@@H]3O[C@H](COP(O)(O)=S)[C@@H](O)[C@H]3O)c2n1.N.N`, the “fold change (FC)” value is 4.

Consider `Nc1nc(C(F)(F)F)nc2c1ncn2[C@@H]1O[C@H](COP(=O)(O)O)[C@@H](O)[C@H]1O`, for which the “fold change (FC)” value is given as 0.22.

In the case of `CCOc1nc(N)c2ncn([C@@H]3O[C@H](COP(=O)(O)O)[C@@H](O)[C@H]3O)c2n1`, the “fold change (FC)” value is 0.103.

On to `CCNc1nc(N)c2ncn([C@@H]3O[C@H](COP(=O)(O)O)[C@@H](O)[C@H]3O)c2n1`, for which the “fold change (FC)” value was 0.027.

Take `CSc1nc(N)c2ncn([C@@H]3O[C@H](COP(=O)(O)O)[C@@H](O)[C@H]3O)c2n1`: the “fold change (FC)” value is listed as 2.41.

For `CNc1nc(Cl)nc2c1ncn2[C@@H]1O[C@H](COP(=O)(O)O)[C@@H](O)[C@H]1O`, the “fold change (FC)” value was determined as 0.12.

As to `Nc1ncnc2c1ncn2[C@@H]1O[C@H](COP(O)(O)=S)[C@@H](O)[C@H]1O`, the “fold change (FC)” value turned out to be 0.04.

The subject of the next data set is Platelet. Kind of data set: Antiplatelet activity in sheep platelet rich plasma assessed as inhibition of ADP-induced platelet aggregation at 3.75 uM pretreated for 1 min followed by ADP addition by photometric analysis. To be noted: Ovis aries.
In the case of `CCSc1nc(N)c2ncn([C@@H]3O[C@H](COP(=O)(O)O)[C@@H](O)[C@H]3O)c2n1`, the inhibition result was “Active”.

For `Nc1ncnc2c1ncn2[C@@H]1O[C@H](CO)[C@@H](O)[C@H]1O`, the inhibition result was “Active”.

As to `CCSc1nc(N)c2ncn([C@@H]3O[C@H](COP(O)(O)=S)[C@@H](O)[C@H]3O)c2n1.N.N`, the inhibition result is “Active”.

Another data set has as its system Platelet. The data set is described as follows: Antiplatelet activity in sheep platelet rich plasma assessed as inhibition of serotonin-induced platelet aggregation at 200 uM pretreated for 1 min followed by serotonin addition by photometric analysis. The data set is classed as functional, cell-free. The conditions noted are these: Ovis aries. Summed up:
(§2)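 Serotonin-induced aggregation in sheep PRP adjusted to 300 000-400 000 platelets/mm³, measured at 37 °C by Born photometry in stirred samples. Inhibitor given 1 min before serotonin, with serotonin final 1.6 μM. Agents dissolved in barbitone-buffered saline, pH 7.4.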
As to `Nc1ncnc2c1ncn2[C@@H]1O[C@H](COS(N)(=O)=O)[C@@H](O)[C@H]1O`, the inhibition entry is “Active”.

Consider `CSc1nc(N)c2ncn([C@@H]3O[C@H](COS(N)(=O)=O)[C@@H](O)[C@H]3O)c2n1`, for which the inhibition result was “Active”.

The next data set has as its system Platelet. The data set is described as follows: Antiplatelet activity in sheep platelet rich plasma assessed as inhibition of serotonin-induced platelet aggregation at 100 uM pretreated for 1 min followed by serotonin addition by photometric analysis. The data set is classed as functional, cell-free. To be noted: Ovis aries. An outline of the steps:
as §2
On to `Nc1nc(Cl)nc2c1ncn2[C@@H]1O[C@H](COS(N)(=O)=O)[C@@H](O)[C@H]1O`, for which the inhibition entry was “Active”.

For a further data set, the system named is Platelet. Kind of data set: Antiplatelet activity in sheep platelet rich plasma assessed as inhibition of serotonin-induced platelet aggregation pretreated for 1 min followed by serotonin addition by photometric analysis. The data set is classed as functional, cell-free. To be noted: Ovis aries. An outline of the steps:
as §2
Take `CCSc1nc(N)c2ncn([C@@H]3O[C@H](COP(=O)(O)O)[C@@H](O)[C@H]3O)c2n1`: the inhibition result is “inactive”.

In the case of `Nc1ncnc2c1ncn2[C@@H]1O[C@H](COP(=O)(O)O)[C@@H](O)[C@H]1O` [ADENOSINE PHOSPHATE], the inhibition result was “inactive”.

On to `CNc1nc(SC)nc2c1ncn2[C@@H]1O[C@H](COP(=O)(O)O)[C@@H](O)[C@H]1O`, for which the inhibition result was “inactive”.

On to `COc1nc(N)c2ncn([C@@H]3O[C@H](COP(=O)(O)O)[C@@H](O)[C@H]3O)c2n1`, for which the inhibition result is “inactive”.

As for `N.N.Nc1nc(Cl)nc2c1ncn2[C@@H]1O[C@H](COP(O)(O)=S)[C@@H](O)[C@H]1O`, the inhibition entry was “inactive”.

With `CCSc1nc(N)c2ncn([C@@H]3O[C@H](COP(O)(O)=S)[C@@H](O)[C@H]3O)c2n1.N.N`, the inhibition entry was “inactive”.

With `CNc1nc(N)c2ncn([C@@H]3O[C@H](COP(=O)(O)O)[C@@H](O)[C@H]3O)c2n1`, the inhibition result is “inactive”.

Turning to `Nc1nc(Cl)nc2c1ncn2[C@@H]1O[C@H](COP(=O)(O)O)[C@@H](O)[C@H]1O`, the inhibition result was “inactive”.

As to `CSc1nc(N)c2ncn([C@@H]3O[C@H](COP(O)(O)=S)[C@@H](O)[C@H]3O)c2n1.N.N`, the inhibition entry was “inactive”.

For `Nc1nc(C(F)(F)F)nc2c1ncn2[C@@H]1O[C@H](COP(=O)(O)O)[C@@H](O)[C@H]1O`, the inhibition entry was “inactive”.

In the case of `CCOc1nc(N)c2ncn([C@@H]3O[C@H](COP(=O)(O)O)[C@@H](O)[C@H]3O)c2n1`, the inhibition result is “inactive”.

On to `CCNc1nc(N)c2ncn([C@@H]3O[C@H](COP(=O)(O)O)[C@@H](O)[C@H]3O)c2n1`, for which the inhibition entry was “inactive”.

Consider `CSc1nc(N)c2ncn([C@@H]3O[C@H](COP(=O)(O)O)[C@@H](O)[C@H]3O)c2n1`, for which the inhibition entry is “inactive”.

As to `CNc1nc(Cl)nc2c1ncn2[C@@H]1O[C@H](COP(=O)(O)O)[C@@H](O)[C@H]1O`, the inhibition result is “inactive”.

In the case of `Nc1ncnc2c1ncn2[C@@H]1O[C@H](COP(O)(O)=S)[C@@H](O)[C@H]1O`, the inhibition entry was “inactive”.

A further data set deals with Rattus norvegicus. The data set is described as follows: Toxicity in anesthetized rat assessed as hypotensive potency up to 2.5 umol/kg, iv relative to adenosine. In kind it is organism-based. The conditions noted are these: in vivo.
In the case of `CCSc1nc(N)c2ncn([C@@H]3O[C@H](COP(=O)(O)O)[C@@H](O)[C@H]3O)c2n1`, the Activity is listed as < 1%.

As for `CCSc1nc(N)c2ncn([C@@H]3O[C@H](COP(O)(O)=S)[C@@H](O)[C@H]3O)c2n1.N.N`, the Activity is recorded as < 1%.

For the compound `CSc1nc(N)c2ncn([C@@H]3O[C@H](COP(O)(O)=S)[C@@H](O)[C@H]3O)c2n1.N.N`, the Activity is < 1%.

With `CSc1nc(N)c2ncn([C@@H]3O[C@H](COP(=O)(O)O)[C@@H](O)[C@H]3O)c2n1`, the Activity was < 1%.

In another data set the test system is Platelet. Kind of data set: Antiplatelet activity in sheep platelet rich plasma assessed as inhibition of ADP-induced platelet aggregation pretreated for 2.5 mins followed by ADP addition by photometric analysis. In kind it is functional, cell-free. To be noted: Ovis aries. Summed up: as §1
As for `CCSc1nc(N)c2ncn([C@@H]3O[C@H](COP(=O)(O)O)[C@@H](O)[C@H]3O)c2n1`, the inhibition result was “Dose-dependent effect”.

In the case of `Nc1ncnc2c1ncn2[C@@H]1O[C@H](COP(=O)(O)O)[C@@H](O)[C@H]1O` [ADENOSINE PHOSPHATE], the inhibition result is “Dose-dependent effect”.

Consider `CNc1nc(SC)nc2c1ncn2[C@@H]1O[C@H](COP(=O)(O)O)[C@@H](O)[C@H]1O`, for which the inhibition result is “Dose-dependent effect”.

In the case of `COc1nc(N)c2ncn([C@@H]3O[C@H](COP(=O)(O)O)[C@@H](O)[C@H]3O)c2n1`, the inhibition entry is “Dose-dependent effect”.

Regarding `CNc1nc(N)c2ncn([C@@H]3O[C@H](COP(=O)(O)O)[C@@H](O)[C@H]3O)c2n1`, the inhibition result is “Dose-dependent effect”.

Regarding `Nc1nc(Cl)nc2c1ncn2[C@@H]1O[C@H](COP(=O)(O)O)[C@@H](O)[C@H]1O`, the inhibition result was “Dose-dependent effect”.

Consider `Nc1nc(C(F)(F)F)nc2c1ncn2[C@@H]1O[C@H](COP(=O)(O)O)[C@@H](O)[C@H]1O`, for which the inhibition entry was “Dose-dependent effect”.

As to `CCOc1nc(N)c2ncn([C@@H]3O[C@H](COP(=O)(O)O)[C@@H](O)[C@H]3O)c2n1`, the inhibition entry is “Dose-dependent effect”.

On to `CCNc1nc(N)c2ncn([C@@H]3O[C@H](COP(=O)(O)O)[C@@H](O)[C@H]3O)c2n1`, for which the inhibition result was “Dose-dependent effect”.

Consider `CSc1nc(N)c2ncn([C@@H]3O[C@H](COP(=O)(O)O)[C@@H](O)[C@H]3O)c2n1`, for which the inhibition entry is “Dose-dependent effect”.

As for `CNc1nc(Cl)nc2c1ncn2[C@@H]1O[C@H](COP(=O)(O)O)[C@@H](O)[C@H]1O`, the inhibition entry was “Dose-dependent effect”.

The next data set has as its system Rattus norvegicus. The data set is described as follows: Cardiotoxicity in anesthetized rat assessed as effect on heart rate up to 2.5 umol/kg, iv. The data set is classed as toxicity, organism-based. The conditions noted are these: in vivo.
In the case of `CCSc1nc(N)c2ncn([C@@H]3O[C@H](COP(=O)(O)O)[C@@H](O)[C@H]3O)c2n1`, the Activity entry is reported as “Non-toxic”.

`CCSc1nc(N)c2ncn([C@@H]3O[C@H](COP(O)(O)=S)[C@@H](O)[C@H]3O)c2n1.N.N`: the Activity entry is listed as “Non-toxic”.

Turning to `CSc1nc(N)c2ncn([C@@H]3O[C@H](COP(O)(O)=S)[C@@H](O)[C@H]3O)c2n1.N.N`, the Activity entry is recorded as “Non-toxic”.

`CSc1nc(N)c2ncn([C@@H]3O[C@H](COP(=O)(O)O)[C@@H](O)[C@H]3O)c2n1`: the Activity result is on record as “Non-toxic”.

A further data set deals with Platelet. The data set is described as follows: Antiplatelet activity in sheep platelet rich plasma assessed as inhibition of ADP-induced platelet aggregation at 100 uM pretreated for 1 min followed by ADP addition by photometric analysis. In kind it is functional, cell-free. The conditions noted are these: Ovis aries. An outline of the steps:
as §1
With `CSc1nc(N)c2ncn([C@@H]3O[C@H](COS(N)(=O)=O)[C@@H](O)[C@H]3O)c2n1`, the inhibition entry was “Active”.
